Data taken from the EternaBench riboswitch data.

Test system: MS2 coat protein
Test: apparent Kd, MS2 coat protein; higher = weaker binding; RNA-MaP array; FMN 200 µM where present
Outline: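 The apparent Kd is the median of filtered binding-curve fits, one per cluster, to green signal normalised to red-channel RNA signal and control-cluster median Fmax. The clusters were on Illumina sequencing chips, and stalled E. coli RNA polymerase had transcribed the designs on them. Titration used SNAP-549-labelled MS2 coat protein from 0.7 or 1.5 nM, doubling to 3 µM, without and then with constant ligand, in 100 mM Tris-HCl pH 7.5, 80 mM KCl, 4 mM MgCl2, BSA, DTT, yeast tRNA and Tween-20.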

[1] = designed as: OFF switch for flavin mononucleotide, no ligand
[2] = ligand present: flavin mononucleotide, designed as: OFF switch for flavin mononucleotide
[3] = designed as: ON switch for flavin mononucleotide, no ligand
[4] = ligand present: flavin mononucleotide, designed as: ON switch for flavin mononucleotide

Sequence	apparent Kd [1] [nM]	apparent Kd [2] [nM]	apparent Kd [3] [nM]	apparent Kd [4] [nM]
AAACUGCAUGUGAGGAUAUGCACCGGCUAAACCGGGCAGAAGGCACAUGAGGAUCACCCAUGUCAUCCUAUUGC	9.41	18.4	–	–
AAUGGCUAGCGCUCUGGAACUGCACAGGAUAUGAAGAGCUACAUGAGGAUCACCCAUGUUUAAAAUCAGAAGGGUGAGUAUCAG	–	–	166	16.2
GUCAGCUCGUGAGGAUAUACAACACUGCUUCGGCAGUGUAUUAGGAUCACAUGAGGAUCACCCAUGUAGAAGGCACGAGCUGAU	16.3	323	–	–
GGAUCAAUAGUCCACAUGAGGAUCACCCAUGUAGUAUUUUACAAGGAUAUGGUGGGACUUCGUGGCCAGAAGGUGUAAAGGAUC	–	–	194	99.7
UAUUAUCACGAAGGAUAUGCUGACAUGAGGAUCACCCAUGUAUGUAUAUUGAUCCAGCGUAUUUAGCAGAAGGUCGUGAGUAAA	45.9	43	–	–
AGAUGACAAAGUCAUCUUCAACGGACAUGAGGAUCACCCAUGUAGGAUAUGCUACUCAAAGAGUAGCAGAAGGACAUGUGUCUU	35	193	–	–
CGGCCGGGCCGAGGAUAUAAGUCUAGGACAUGAGGAUCACCCAUGUAUGUCUUAGAAGGCGGCCCGGCCAGCCUGUUACAGGCA	–	–	31.2	5.85
ACAUUAGUAUCACAUGUAUUACAUGAGGAUCACCCAUGUUACUAGGAUAUGUAUUAGAAUUUACAACAGAAGGAGUUAAUUUGU	7.52	7.7	–	–
GUCGUUUCUGAGGAUAUUAUUUUUUUCGAUUGAUAAGAAGGCAGUACAUGAGGAUCACCCAUGUGGGUUGUCUG	30	97.3	–	–
AGUUAAUAUCGAGGAUAUGUCUAGACACAUGAGGAUCACCCAUGUAUGUGUAUAGAAGGCAAAAUUAACAGCAUGUUACAUGCA	–	–	30.6	24.9
CGCUACGUUUCGUAGCAGUGUCAUCGAGAAGGCCCUGACAUGAGGAUCACCCAUGUUGUUACAUGGGAGGAUAUCGAUGAUACG	–	–	13	5.4
CAGCAAAGGUAGAAGGCAGUACUGAUACAGUACUGAGGAUAUACAUGAGGAUCACCCAUGUUCUUCAGCUGGAAAUAAAUAAAA	8.98	134	–	–
AAUUAGUAAGAAUCACAUGAGGAUCACCCAUGUUUACGGAUGCAGGAUAUGUGGGAUAUUACUUAACAGAAGGGCAAUAACUUU	–	–	104	44.2
CUUUUGUGAGGAUAUCAGUAGUAAAAAUAUAAAAUUACUACUGAGAAGGCACAUGAGGAUCACCCAUGUUCCUC	39.7	244	–	–
UUGCGGUAGGAGAAGGACAGAGGCGGAAACACAAACAUGAGGAUCACCCAUGUAGGAUAUCCUACCUAACGCGGAUCCCUCCAG	11.1	34.6	–	–
UUAAUAAGUGUGAGGAUAUGCUGGUCCUUGGAUCAGCAGAAGGCACAUGAGGAUCACCCAUGUACAAUAUAUUA	33.6	215	–	–
CAGCGCUGUCGAGAGGAUAUGCGGUGAUGGACAUGAGGAUCACCCAUGUUAGCGACAGCAUCACGGCAGAAGGCUCUACCGCUGC	–	–	31.5	21.7
ACAUGCGGAUGAGGAUAUUCAUUUAUGAGGAUAGAAGAAGGCAUACAUGAGGAUCACCCAUGUAUACGCAUGAGGAUCCCUUAC	39.1	41	–	–
UCAACCAGCGCCGGUUAAACAUGAGGAUCACCCAUGUACUCCAGAAGGCCGCCCAAGAACGGAGUGGAGGAUAUGGAGGUUCUC	–	–	46.8	38.7
GCACUUAAAAUUGAACCGUUUCGAACAUGAGGAUCACCCAUGUAGGAUAUGCUAAAAGUUGUGAUGCAGAAGGACAAUAAGUGC	6.82	6.67	–	–
ACAUGAGGAUCACCCAUGUUGACAUAGGAUAUACAACAAUAGUUACAAUCAUGUACUAUUUGAUAGUAGAAGGAUGGAACAUGA	15.2	25.8	–	–
GAAUAUUCGUGGUACAUGAGGAUCACCCAUGUGUCUUUACAUGAGGAUAUGGAUUCUAAUUGGAUCCAGAAGGCAUGAAUAUUC	–	–	75.5	31.2
UGUAUGGACAGAGGAUAUGCCGAUAGGAUUUACUAUCGAAGAAUCCUCACAUGAGGAUCACCCAUGUAGAAGGCUGUCCAUACU	8.14	38.4	–	–
CGAUGAGGAGUGAGGAUAUCGUGUUCGAAAGAACGUGAGAAGGCACAUGAGGAUCACCCAUGUGAAACUUGUCG	17.1	23.9	–	–
UGGCUGAGUCGAGGAUAUGAUCUUCAUAUAUAUACAUGAGGAUCACCCAUGUAUAAUUACAUGGAUCAGAAGGCGACUCAGCCU	–	–	29.4	9.47
GCGUCAGUUUCACAUGUAAUACAUGAGGAUCACCCAUGUUACUAGGAUAUGUAUUAGAAUUAUCAACAGAAGGAGUAAUGACGC	11.1	12.8	–	–
CACGUCCACACAGGAUAUGCUGGACUUUGUCCAGCAGAAGGGUGACAACAUGAGGAUCACCCAUGUAGGACGUGUAUAUUUAAU	–	–	1040	196
ACAUGAGGAUCACCCAUGUGUCAACCAGAAGGCACAUUACGUAUUUCUAUGUGUGCGUAAAUAAGUGAGGAUAUGGAUAAUAGA	–	–	11.2	7.21

Sequence	apparent Kd [1] [nM]	apparent Kd [2] [nM]	apparent Kd [3] [nM]	apparent Kd [4] [nM]
CGCAACUCUUCUCAUGUAAACAUGAGGAUCACCCAUGUAAUGAGAAGGAGGAAGAAGAGAGAUUCCUAGGAUAUCAGAGUUGCG	5.41	5.52	–	–
GCCUUAUCGGUCAGGAUAUACACCCGUUAGUUGUUGUAGAAGGGACAUGAGGAUCACCCAUGUACAUUACAUUG	22.8	60	–	–
GCCAGAGCAGGAUAUCUAAUAUGUCACAUGAGGAUCACCCAUGUCCAGCGAAAGCUGGAGGGAGAAGGGCUCUGGC	65.6	24.4	–	–
GGAUAGGACAGAGGAUAUACGUGCUAGAGAUACUAGCAAUAUUUCCUCACAUGAGGAUCACCCAUGUAGAAGGCUGUCCUAUCG	6.26	73.7	–	–
UUACUACAUGAGGAUCACCCAUGUCAGGAUAUUGUCUAUACUUUGGAAUAUGUGUCGAUAAGAAGGGACUGUAU	19.9	26.2	–	–
CAAUCUCAGAUAGGAUAUAUAGGAUAACUUAAGACCUAACAUGAGGAUCACCCAUGUGAUUAUUCGUAGAAGGAUCAUUGAACC	–	–	205	190
GUGCACAUUCGAGGAUAUCGGAGAGAGAUCGUUCGAGAAGGCGAUUCAUGAUGUAUUAUCCUGGACAUGAGGAUCACCCAUGUG	–	–	105	89.3
AACGAAAGCCAAGGAUAUGCAGGUGACAUGAGGAUCACCCAUGUGGAUUGUGAUCCUUAACUGAUGCAGAAGGUGGAUCUGUUG	513	322	–	–
AAAAAGUGAGGAUAUCGGAAAAAAAAAAAAAAAAAAAAAAACGAGAAGGCACAUGAGGAUCACCCAUGUAAAAA	42.3	33.6	–	–
GUGUGAAUAGGAGGAUAUAUACAACAUGAGGAUCACCCAUGUACCCGUGUAGUAGAAGGUUUGUUUUUAUAUAAUAUUAUAUUU	–	–	26.8	21.6
CAGGUAGCUACAGGAUAUACACAGCUCAGUAAACUGAGCAAAACAACUACAUGAGGAUCACCCAUGUAGAAGGGUAGCUGCCUG	17	17.1	–	–
AUAUCCUAGAUAGGAUAUACUGAGGUUGAAUGGGUAGAAGGAUCGUUAGGGAAGACUACAUGAGGAUCACCCAUGUUGUUUAUU	–	–	116	92.9
UUAUUAUAUGUAGGAUAUGCAUAUUAUUAUUGUGCAGAAGGACAUGAGGAUCACCCAUGUAUAUUAUUAGUAUAUAUUAUAUAU	18.5	19.2	–	–
UACAUUUAACAGAAGGCGUUUAUAUUUAACUUACGAGGAUAUGUAUAACAUGAGGAUCACCCAUGUAACUUGGAUAGAAUAUCU	–	–	9.46	8.32
UGUUGUAUUACAGGAUAUCUAGUAUUUUUGUUUAGAGAAGGGUAUUCACAUGAGGAUCACCCAUGUAUAUACGAGGAAGUUGUG	–	–	57.2	63.7
AUCAUGUGAGGAUAUAAAAUGAAUAUAAAUUAUUAUCUUGAUUAGAAGGCACAUGAGGAUCACCCAUGUCUGAA	32.5	39.2	–	–
AAAAAGUGAGGAUAUGCUGCUCGUCACUUGCGUGAUGAGUAGCAGAAGGCACAUGAGGAUCACCCAUGUAAAAA	36.2	42.8	–	–
GUUAAGUGAGGAUAUGGUGAGUAGUGCCUGAGCGCUGCUCACCAGAAGGCACAUGAGGAUCACCCAUGUAUAAC	23	36	–	–
AAAAGUUUGGAGGAUAUCCAUCCAAACGGAUAAGGAGAAGGCCGGACAUGAGGAUCACCCAUGUGAUUAGGUUA	14.2	24.8	–	–
GUCCCUACAUGAGGAUCACCCAUGUGGGCGGUAAGGAGCCCACAGGAUAUGCGAAGUAGGACAUAGCAGAAGGGUGGUGUUCAG	–	–	146	97.3
UGUAUGGACAGAGGAUAUACCGAUAGGAUCUACUAUCGAAGAAUCCUCACAUGAGGAUCACCCAUGUAGAAGGCUGUCCAUACU	41.3	665	–	–
AUUGAUAUUGAGGAUAUGCUUUUAUUUGUUCUUGCAGAAGGCGAUACAUGAGGAUCACCCAUGUUUAUGGAAGU	40.8	48	–	–
GGGUUGGGAGGAUAUCCAAUAUAUGACAUGAGGAUCACCCAUGUUUCCACUCGUACCUCCGGAGAAGGCCCAUCCC	22.9	21.1	–	–
UACGUACAGAAGAACUCCGGGUCCAGAAGGGACAUGAGGAUCACCCAUGUACCGUUGAUUGCUUGUCAGGAUAUGGACCCAGCC	7.75	26.8	–	–
CUUUAGUGAGGAUAUUAGUAGUAAUACAAUAGUAUUACUACUGAGAAGGCACAUGAGGAUCACCCAUGUUCCUC	27.8	292	–	–
UGUUGUAUUACAGGAUAUCUGUUAUUUUUAUUUAGAGAAGGGUAUUCACAUGAGGAUCACCCAUGUAUAUACGAGGAAGUUGUG	–	–	57.3	61.4
AUAUCUCAAUUAGAUCCAAUACGAACAUGAGGAUCACCCAUGUAGGAUAUGCUAGAAGUUGUGUUGCAGAAGGACAUAUACCUU	41.4	38.6	–	–
